Source: ChEMBL document CHEMBL1121369, “Antihypertensive (2-aminoethyl)thiourea derivatives. 1” (J Med Chem, 1980)
Where “and” joins values, the source holds several entries; their conditions need not be identical. Equal values may be shown once.

Key:
Rattus norvegicus [1] = experiment: Compound is measured for oral antihypertensive activity in groups of 6-12 conscious spontaneously hypertensive rats at 100 mg/kg; assay type: functional
Method in brief: (§1)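 Male spontaneously hypertensive rats of Wistar–Okamoto origin (12–15 weeks old, bred in-house) were dosed orally, in groups of 6–12 and conscious. Each rat was warmed for 5–10 min at 37–38 °C, then restrained. Systolic pressure was read indirectly at the tail with an occluding cuff and a piezoelectric pulse transducer, before dosing and at 1, 3, 6 and 24 h after.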

Rattus norvegicus [2] = experiment: Compound is measured for oral antihypertensive activity in groups of 6-12 conscious spontaneously hypertensive rats at 175 mg/kg; assay type: functional; method in brief: as §1
Rattus norvegicus [3] = experiment: Compound is measured for oral antihypertensive activity in groups of 6-12 conscious spontaneously hypertensive rats at 100 mg/kg; Range is 15-20%; assay type: functional; method in brief: as §1
Rattus norvegicus [4] = experiment: Compound is measured for oral antihypertensive activity in groups of 6-12 deoxy-corticosterone-sodium hypertensive (DOCA-Na) rats at 10 mg/kg(fall in systolic blood pressure 6-24 hr after dosing); assay type: functional, Artery
Method in brief: (§2)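 DOCA-Na rats were given two weeks to become hypertensive (systolic above 200 mmHg) and were then dosed orally, in groups of 6–12 and unanesthetized. Rats were warmed for 5–10 min at 37–38 °C and restrained. Systolic tail pressure was read with a cuff and pneumatic pulse transducer, before dosing and at 1, 3, 6 and 24 h post-dose.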

Rattus norvegicus [5] = experiment: Compound is measured for oral antihypertensive activity in groups of 6-12 conscious spontaneously hypertensive rats at 10 mg/kg; Range is 15-20%; assay type: functional; method in brief: as §1
Rattus norvegicus [6] = experiment: Compound is measured for oral antihypertensive activity in groups of 6-12 conscious spontaneously hypertensive rats at 75 mg/kg; assay type: functional; method in brief: as §1
Canis familiaris [7] = experiment: (§3) Oral dose required to cause 20% fall in blood pressure; assay type: functional, Canis lupus familiaris
Canis familiaris [8] = experiment: Oral dose required to cause 20% fall in sedation; Range is 30-60; assay type: functional, Canis lupus familiaris
Rattus norvegicus [9] = experiment: Oral dose required to cause 20% fall in sedation; Decrease spontaneous motor activity; assay type: functional
Method in brief: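 Normotensive rats were dosed orally. Spontaneous motor activity was counted with an electronic motility meter over a 10-min period starting 1 h after dosing. The dose was estimated from dose–response curves, with 95% fiducial limits.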

Monkey = experiment: (§4) Oral dose required to cause 20% fall in sedation; Increase in foot shock rate; assay type: functional
Method in brief: (§5)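 Male Charles River C-D rats and squirrel monkeys were trained to press a lever at a stable rate to postpone a 5-s foot shock, given every 20 s on failure. Drugs were given orally, with control sessions before, between and after test sessions. Avoidance-rate decrease and the increase in shocks/hour were recorded. Significance threshold: a 12% decrease or 4 extra shocks/hour (p ≤ 0.05).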

Rattus norvegicus [10] = experiment: as §4; assay type: functional; method in brief: as §5
Rattus norvegicus [11] = experiment: as §3; assay type: functional
Rattus norvegicus [12] = experiment: Compound is measured for oral antihypertensive activity in groups of 6-12 deoxy-corticosterone-sodium hypertensive (DOCA-Na) rats at 0.5 mg/kg; assay type: functional; method in brief: as §2
Rattus norvegicus [13] = experiment: Compound is measured for oral antihypertensive activity in groups of 6-12 deoxy-corticosterone-sodium hypertensive (DOCA-Na) rats at 1 mg/kg; Range is 15-20%; assay type: functional; method in brief: as §2
Rattus norvegicus [14] = experiment: Compound is measured for oral antihypertensive activity in groups of 6-12 deoxy-corticosterone-sodium hypertensive (DOCA-Na) rats at 10 mg/kg (fall in systolic blood pressure 6-24 hr after dosing); assay type: functional, Artery; method in brief: as §2
Rattus norvegicus [15] = experiment: Compound is measured for oral antihypertensive activity in groups of 6-12 conscious spontaneously hypertensive rats at 0.5 mg/kg; assay type: functional; method in brief: as §1
Rattus norvegicus [16] = experiment: Compound is measured for oral antihypertensive activity in groups of 6-12 conscious spontaneously hypertensive rats at 1 mg/kg; Range is 15-20%; assay type: functional; method in brief: as §1
Rattus norvegicus [17] = experiment: Compound is measured for oral antihypertensive activity in groups of 6-12 conscious spontaneously hypertensive rats at 10 mg/kg (fall in systolic blood pressure 6-24 hr after dosing); assay type: functional, Artery; method in brief: as §1
[18] = Therapeutic ratio is oral dose producing sedation/reduction in blood pressure; assay type: ADME, tissue-based
[19] = Therapeutic ratio is oral dose producing sedation/reduction in blood pressure; Range is 30-60; assay type: ADME, tissue-based
Rattus norvegicus [20] = experiment: Compound is measured for oral antihypertensive activity in groups of 6-12 conscious spontaneously hypertensive rats at 200 mg/kg; Range is 15-20%; assay type: functional; method in brief: as §1
Rattus norvegicus [21] = experiment: Compound is measured for oral antihypertensive activity in groups of 6-12 conscious spontaneously hypertensive rats at 10 mg/kg; assay type: functional; method in brief: as §1
Rattus norvegicus [22] = experiment: Compound is measured for oral antihypertensive activity in groups of 6-12 deoxy-corticosterone-sodium hypertensive (DOCA-Na) rats at 10 mg/kg; Range is 10-15%; assay type: functional; method in brief: as §2
Rattus norvegicus [23] = experiment: Compound is measured for oral antihypertensive activity in groups of 6-12 conscious spontaneously hypertensive rats at 250 mg/kg; Range is 10-15%; assay type: functional; method in brief: as §1
Rattus norvegicus [24] = experiment: Compound is measured for oral antihypertensive activity in groups of 6-12 deoxy-corticosterone-sodium hypertensive (DOCA-Na) rats at 10 mg/kg; Range is 15-20%; assay type: functional; method in brief: as §2
Rattus norvegicus [25] = experiment: Compound is measured for oral antihypertensive activity in groups of 6-12 conscious spontaneously hypertensive rats at 250 mg/kg; assay type: functional; method in brief: as §1
Rattus norvegicus [26] = experiment: Compound is measured for oral antihypertensive activity in groups of 6-12 deoxy-corticosterone-sodium hypertensive (DOCA-Na) rats at 10 mg/kg; assay type: functional; method in brief: as §2
Rattus norvegicus [27] = experiment: Compound is measured for oral antihypertensive activity in groups of 6-12 conscious spontaneously hypertensive rats at 60 mg/kg; assay type: functional; method in brief: as §1
Rattus norvegicus [28] = experiment: Compound is measured for oral antihypertensive activity in groups of 6-12 conscious spontaneously hypertensive rats at 30 mg/kg; assay type: functional; method in brief: as §1
Rattus norvegicus [29] = experiment: Compound is measured for oral antihypertensive activity in groups of 6-12 deoxy-corticosterone-sodium hypertensive (DOCA-Na) rats at 60 mg/kg(fall in systolic blood pressure 6-24 h after dosing); assay type: functional, Artery; method in brief: as §2
Rattus norvegicus [30] = experiment: Compound is measured for oral antihypertensive activity in groups of 6-12 conscious spontaneously hypertensive rats at 85 mg/kg; assay type: functional; method in brief: as §1
Rattus norvegicus [31] = experiment: Compound is measured for oral antihypertensive activity in groups of 6-12 conscious spontaneously hypertensive rats at 50 mg/kg(fall in systolic blood pressure 6-24 hr after dosing); assay type: functional, Artery; method in brief: as §1
Rattus norvegicus [32] = experiment: Compound is measured for oral antihypertensive activity in groups of 6-12 conscious spontaneously hypertensive rats at 45 mg/kg; Range is 10-15%; assay type: functional; method in brief: as §1
Rattus norvegicus [33] = experiment: Compound is measured for oral antihypertensive activity in groups of 6-12 conscious spontaneously hypertensive rats at 10 mg/kg(fall in systolic blood pressure 6-24 hr after dosing); assay type: functional, Artery; method in brief: as §1
in vivo = conditions: blood, po
Rattus norvegicus [34] = experiment: Compound is measured for oral antihypertensive activity in groups of 6-12 conscious spontaneously hypertensive rats at 160 mg/kg; Range is 15-20%; assay type: functional; method in brief: as §1
Rattus norvegicus [35] = experiment: Compound is measured for oral antihypertensive activity in groups of 6-12 deoxy-corticosterone-sodium hypertensive (DOCA-Na) rats at 1 mg/kg; assay type: functional; method in brief: as §2
Rattus norvegicus [36] = experiment: Compound is measured for oral antihypertensive activity in groups of 6-12 deoxy-corticosterone-sodium hypertensive (DOCA-Na) rats at 5 mg/kg; Range is 10-15%; assay type: functional; method in brief: as §2
Rattus norvegicus [37] = experiment: Compound is measured for oral antihypertensive activity in groups of 6-12 conscious spontaneously hypertensive rats at 1 mg/kg (fall in systolic blood pressure 6-24 hr after dosing); assay type: functional, Artery; method in brief: as §1

Molecule `Cc1ccc(/N=C(\S)NCCN)c(C)c1.O=C(O)/C=C\C(=O)O` has an Effect (Rattus norvegicus [1]) of under 10%.

Molecule `OCC/N=C(\S)Nc1c(Cl)cccc1Cl` has an Effect (Rattus norvegicus [2]) of under 10%.

`NS(=O)(=O)CC/N=C(\S)Nc1c(Cl)cccc1Cl` showed an Effect (Rattus norvegicus [3]) of 15%.

In the case of `Cc1cccc(C)c1/N=C(\S)NCCN.O=C(O)CCC(=O)O`, the Effect (Rattus norvegicus [4]) is reported as over 20% and the Effect (Rattus norvegicus [5]) is reported as 15%.

With `N#CCCNC(=S)Nc1c(Cl)cccc1Cl` the Effect (Rattus norvegicus [6]) was under 10%.

For `NCC/N=C(\S)Nc1c(Cl)cccc1Cl.O=C(O)/C=C\C(=O)O`, the Dose (Canis familiaris [7]) was 1 mg/kg, the Dose (Canis familiaris [8]) was 30 mg/kg and the Dose (Rattus norvegicus [9]) was 0.69 mg/kg. It also gave a Dose (Monkey) of over 64 mg/kg, a Dose (Rattus norvegicus [10]) of 1.7 mg/kg and a Dose (Rattus norvegicus [11]) of 2.4 mg/kg. For the same molecule, the Effect (Rattus norvegicus [12]) was under 10%, the Effect (Rattus norvegicus [13]) was 15% and the Effect (Rattus norvegicus [14]) was over 20%. It also gave an Effect (Rattus norvegicus [15]) of under 10%, an Effect (Rattus norvegicus [16]) of 15% and an Effect (Rattus norvegicus [17]) of over 20%. For the same molecule, the Ratio [18] was 0.28 and 0.71 and the selectivity ratio [19] was 30.

With `NCCC/N=C(\S)Nc1c(Cl)cccc1Cl` the Effect (Rattus norvegicus [20]) was 15%.

Work on `Cl.NCC/N=C(\S)Nc1ccccc1` yielded an Effect (Rattus norvegicus [21]) of under 10%.

For `O=C(O)CC/N=C(\S)Nc1c(Cl)cccc1Cl`, the Effect (Rattus norvegicus [1]) was under 10%.

Molecule `NCC/N=C(\N)Nc1c(Cl)cccc1Cl` has an Effect (Rattus norvegicus [22]) of 10% and an Effect (Rattus norvegicus [23]) of 10%.

For `CNCC/N=C(\S)Nc1c(Cl)cccc1Cl.O=C(O)/C=C\C(=O)O`, the Effect (Rattus norvegicus [1]) was under 10%.

For `Cc1ccc(/N=C(\S)NCCN)c(Cl)c1.O=C(O)/C=C\C(=O)O`, the Effect (Rattus norvegicus [1]) was under 10%.

For `CS/C(=N\CCN)Nc1c(Cl)cccc1Cl`, the Effect (Rattus norvegicus [24]) was 15% and the Effect (Rattus norvegicus [5]) was 15%.

In the case of `NC(=O)CC/N=C(\S)Nc1c(Cl)cccc1Cl`, the Effect (Rattus norvegicus [1]) is reported as under 10%.

Molecule `N/N=C(\S)Nc1c(Cl)cccc1Cl` has an Effect (Rattus norvegicus [25]) of under 10%.

Molecule `CC(=O)NCC/N=C(\N)Nc1c(Cl)cccc1Cl` has an Effect (Rattus norvegicus [26]) of under 10% and an Effect (Rattus norvegicus [25]) of under 10%.

With `CN1CCN(/C(S)=N/c2c(Cl)cccc2Cl)CC1.Cl` the Effect (Rattus norvegicus [27]) was under 10%.

Work on `Cl.S=C(NCCN1CCCCC1)Nc1c(Cl)cccc1Cl` yielded an Effect (Rattus norvegicus [28]) of under 10%.

`CCOC(=O)CC/N=C(\S)Nc1c(Cl)cccc1Cl` gave an Effect (Rattus norvegicus [1]) of under 10%.

`N/C(S)=N/c1c(Cl)cccc1Cl` gave an Effect (Rattus norvegicus [27]) of under 10% and an Effect (Rattus norvegicus [29]) of under 10%.

For `CNCCN(C)/C(S)=N/c1c(Cl)cccc1Cl.O=C(O)/C=C\C(=O)O`, the Effect (Rattus norvegicus [30]) was under 10%.

With `NCC/N=C(\S)Nc1c(Cl)cc([N+](=O)[O-])cc1Cl.O=C(O)/C=C\C(=O)O` the Effect (Rattus norvegicus [31]) was over 20% and the Effect (Rattus norvegicus [21]) was under 10%.

With `NCCNC(=O)Nc1c(Cl)cccc1Cl` the Effect (Rattus norvegicus [26]) was under 10% and the Effect (Rattus norvegicus [25]) was under 10%.

`CCN(CC)CC/N=C(\S)Nc1c(Cl)cccc1Cl.Cl` showed an Effect (Rattus norvegicus [32]) of 10%.

In the case of `NCC/N=C(\S)Nc1c(Br)cccc1Br`, the Effect (Rattus norvegicus [4]) is reported as over 20%, the Effect (Rattus norvegicus [16]) is reported as 15% and the Effect (Rattus norvegicus [33]) is reported as over 20%.

With `COc1cccc(OC)c1/N=C(\S)NCCN.O=C(O)/C=C\C(=O)O` the Effect (Rattus norvegicus [1]) was under 10%.

`Clc1cccc(Cl)c1NC1=NCCN1` [CLONIDINE] showed a Dose (Canis familiaris [7]) of 0.3 mg/kg, a Dose (Monkey) of 0.7 mg/kg and a Dose (Rattus norvegicus [11]) of 0.06 mg/kg. The Effect (Rattus norvegicus [12]) was over 20%, the Effect (Rattus norvegicus [15]) was over 20% and the Ratio [18] was 3. The selectivity ratio [18] was 1.83 and the selectivity ratio (in vivo) was 0.8.

Molecule `CN1CCN(CC/N=C(\S)Nc2c(Cl)cccc2Cl)CC1.Cl.Cl` has an Effect (Rattus norvegicus [34]) of 15%.

In the case of `NCC/N=C(\S)Nc1cccc(Cl)c1Cl.O=C(O)/C=C\C(=O)O`, the Effect (Rattus norvegicus [35]) is reported as under 10%, the Effect (Rattus norvegicus [36]) is reported as 10% and the Effect (Rattus norvegicus [4]) is reported as over 20%. It also gave an Effect (Rattus norvegicus [15]) of under 10%, an Effect (Rattus norvegicus [33]) of over 20% and an Effect (Rattus norvegicus [37]) of over 20%.

`Cl.N=C(N)CC/N=C(\S)Nc1c(Cl)cccc1Cl` showed an Effect (Rattus norvegicus [1]) of under 10%.

`NCC/N=C(\S)Nc1c(Cl)cc(Cl)cc1Cl.O=C(O)/C=C\C(=O)O` showed an Effect (Rattus norvegicus [3]) of 15% and an Effect (Rattus norvegicus [21]) of under 10%.

For `CCO.NCC/N=C(\S)Nc1c(F)cccc1F.O=C(O)CCC(=O)O`, the Effect (Rattus norvegicus [26]) was under 10% and the Effect (Rattus norvegicus [21]) was under 10%.
